The text below walks through data of ChEMBL document CHEMBL1122318, “Aporphines. 50. Kinetics of solvolysis of N-(2-chloroethyl)norapomorphine, an irreversible dopamine receptor antagonist” (J Med Chem, 1983).

Holding throughout (type): ADME
Series [1] is described as follows: Apparent rate of cyclization (kobsd) value at pH 5.40(in 0.1 M acetate). Conditions: pH 5.4. The essentials: (§1)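 Buffers were 0.1 M sodium acetate titrated with 0.1 M acetic acid below pH 6.0, and NaH2PO4–Na2HPO4 (100 mM) at pH 6.0–8.0. Remaining NCA was quantified from peak heights against a 100–900 ng standard curve. First-order kobsd came from log[NCA] versus time over at least two half-lives.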

A short description of series [2]: Apparent rate of cyclization (kobsd) value at pH 5.60(in 0.1 M acetate). Conditions: pH 5.6. The essentials: as §1
Series [3] is described as follows: Apparent rate of cyclization (kobsd) value at pH 5.80(in 0.1 M acetate). Particulars: pH 5.8. The essentials:
as §1

Series [4] is described as follows: Apparent rate of cyclization (kobsd) value at pH 6.00(in 0.1 M phosphate). The essentials: as §1
Series [5] is described as follows: Apparent rate of cyclization (kobsd) value at pH 6.25(in 0.1 M phosphate). The essentials:
as §1

Series [6] can be described thus: Apparent rate of cyclization (kobsd) value at pH 6.50(in 0.1 M phosphate). Conditions: pH 6.5. The essentials: as §1
Series [7] can be described thus: Apparent rate of cyclization (kobsd) value at pH 6.75(in 0.1 M phosphate). In a few lines:
as §1

Series [8] can be described thus: Apparent rate of cyclization (kobsd) value at pH 7.00(in 0.1 M […]).
A short description of series [9]: Apparent rate of cyclization (kobsd) value at pH 8.00(in 0.1 M […]).
Series [10] can be described thus: Half-life period at pH 5.60(in 0.1 M acetate). Conditions: 0.1 M acetate buffer, pH 5.6. The essentials: as §1
Series [11] in a line: Half-life period at pH 5.80(in 0.1 M acetate). Conditions: 0.1 M acetate buffer, pH 5.8. The essentials: as §1
A short description of series [12]: Half-life period at pH 6.00(in 0.1 M […]). Conditions: 0.1 M acetate buffer.
Series [13] can be described thus: Half-life period at pH 6.25(in 0.1 M […]). Conditions: 0.1 M […] buffer.
Series [14] can be described thus: Half-life period at pH 6.75(in 0.1 M […]). Particulars: 0.1 M […] buffer.
The nature of series [15]: Half-life period at pH 7.00(in 0.1 M […]).
Series [16] is described as follows: Half-life period at pH 7.50(in 0.1 M […]). Particulars: 0.1 M […] buffer, pH 7.5.
The nature of series [17]: Half-life period at pH 8.00(in 0.1 M […]). Particulars: 0.1 M […] buffer.
The nature of series [18]: Half-life period at pH 5.40(in 0.1 M acetate). Conditions: 0.1 M acetate buffer, pH 5.4. The essentials: as §1
A short description of series [19]: Half-life period at pH 6.50(in 0.1 M […]). Particulars: 0.1 M […] buffer, pH 6.5.

As a reminder, the half-life is the time needed for the level to fall by half in the phase considered.

Values joined by “and” are separate entries in the source; they are usually repeats but may differ in a detail not shown here. Equal entries are not always repeated.

Take `Oc1ccc2c(c1O)-c1cccc3c1[C@@H](C2)N(CCCl)CC3`: the k obs in series [1] was 36 min⁻¹; in [2], 49 min⁻¹; in series [3], 65 min⁻¹; in series [4], 97 min⁻¹; in series [5], 152 min⁻¹; in series [6] it was 175 min⁻¹. Besides, the k obs in series [7] is 212 min⁻¹; in series [8] it was 243 min⁻¹ and 252 min⁻¹; in series [9], 308 min⁻¹. Further, the half-life was 141 min in series [10]; 107 min in series [11]; 71 min in [12]; 45 min in series [13]; 33 min in series [14]; 29 min in series [15] (0.1 M acetate buffer). Further, the half-life in [16] stood at 24 min; in series [17] it was 22 min; in series [18], 192 min; in series [19] it was 39 min. Moreover, in series [15], the T1/2 is 28 min.
